Source: PubChem BioAssay (several laboratories)
The list is not random: actives were taken first. Their share in the collection is about 2.7%.
ARFGAP1 inh: inhibits rat ARF GTPase activating protein 1; actives 0.26% (n = 360,000); Q62848; Arfgap1-stimulated ARF1 GTP hydrolysis, GDP FP detection; inhibition, % at 16.5 µM;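 active means inhibition above a per-plate limit, mean inhibition of low control wells plus 3 SD, cut at about 25% in these data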;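 further: 0% = DMSO wells with enzyme and 100% = wells lacking Arfgap1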
Target sequence (Q62848 1-136 limits assumed): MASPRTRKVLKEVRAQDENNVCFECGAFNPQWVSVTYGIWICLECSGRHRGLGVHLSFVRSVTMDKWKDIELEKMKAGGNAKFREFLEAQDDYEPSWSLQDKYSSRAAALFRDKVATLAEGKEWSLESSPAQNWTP
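Assay system: Rat Arfgap1 GAP domain (His6, aa 1-136), purified enzyme | Buffer or medium: HEPES 25 mM pH 7.5, NaCl 150 mM, MgCl2, DTT | Schedule: GTP hydrolysis reaction 2 h at 25 °C | Signal: FP of antibody-bound GDP Alexa 633 tracer, ex 620/em 688 nm | Measure: Percent inhibition of Arfgap1-stimulated GTP hydrolysis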
HGIII-sPLA2 inh: Blocks human group III sPLA2 activity. Q9NZ20. QFRET BODIPY PC-A2 liposome hydrolysis, fluorescence. inhibition, % at 12.2 µM. actives 0.56% (n = 370,000);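 active means inhibition above mean plus 3 SD of compounds lying within the high and low control bounds, cut at about 19% in these data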;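 further: 0% = median of test compound wells and 100% = no enzyme DMSO wells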
Target sequence (Q9NZ20 whole entry, looked up): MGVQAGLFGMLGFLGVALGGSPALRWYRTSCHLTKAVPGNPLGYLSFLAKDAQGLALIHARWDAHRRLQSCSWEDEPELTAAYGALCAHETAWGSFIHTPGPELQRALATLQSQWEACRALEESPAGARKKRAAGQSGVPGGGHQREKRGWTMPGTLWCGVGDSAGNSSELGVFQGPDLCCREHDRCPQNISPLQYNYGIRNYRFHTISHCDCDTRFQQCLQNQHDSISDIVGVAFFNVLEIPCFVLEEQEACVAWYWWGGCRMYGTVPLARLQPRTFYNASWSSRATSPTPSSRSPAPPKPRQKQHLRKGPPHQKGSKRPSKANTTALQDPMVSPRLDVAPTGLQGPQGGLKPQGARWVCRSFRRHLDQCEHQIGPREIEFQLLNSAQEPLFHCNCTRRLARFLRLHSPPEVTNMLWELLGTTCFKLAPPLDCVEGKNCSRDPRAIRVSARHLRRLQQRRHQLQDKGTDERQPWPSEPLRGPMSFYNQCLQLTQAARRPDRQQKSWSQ
Rev-erbA mod: modulators of human Rev-erb alpha DNA binding | P20393 | Rev-erbα–FITC-DNA binding, fluorescence polarization, 90 min | activity, % at 10 µM | actives 0.79% (n = 370,000);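 active means activity above about 14%, limit read from the data; passing the limit was not always enough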;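 further: 0% = DMSO wells with 35 nM protein and 100% = DMSO wells with 750 nM protein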
ASAP1 GAP inh: blocks human ASAP1-stimulated Arf1 GTP hydrolysis. Q9ULH1. GDP FP detection. inhibition, % at 16.5 µM. actives 0.19% (n = 360,000); in the data active means inhibition above about 25%;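 further: 0% = vehicle with enzyme and substrate and 100% = no enzyme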
bovine MsrA act: activators of bovine methionine sulfoxide reductase A | purified bovine MsrA, absorbance read-out | AID 602163 | activation, % at 10.6 µM | actives 0.3% (n = 360,000); in the data active means activation above about 7.5%;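 further: 0% = vehicle and 100% = reference activator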
MsrA inhibitor: bovine MsrA inhibition. purified bovine MsrA, absorbance read-out. actives 0.75% (n = 360,000). inhibition, % at 15.5 µM. AID 651718;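 further: 0% = vehicle wells with enzyme and 100% = reference inhibitor wells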
MsrA inh confirm: confirmation of bovine MsrA inhibitors | shares compounds with MsrA inhibitor | purified bovine MsrA, absorbance read-out | inhibition, % at 15.5 µM | actives 41% (n = 2,300) | AID 651822;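 further: coupled to thioredoxin reductase with NADPH and selenocystamine and DMSO as substrate; 0% = vehicle only and 100% = full effect of reference inhibitor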
Active calls of the source: *. Unless noted, no stated cut-off is given here; in the data, active means inhibition above about 4.5%; inactive means the rest.

What do the screens show for `Cc1noc(C)c1C(=O)Nc1nnc(-c2ccccc2)s1`?
ARFGAP1 inh: 5; HGIII-sPLA2 inh: 3; Rev-erbA mod: -2; ASAP1 GAP inh: 1; bovine MsrA act: -6; MsrA inhibitor: 4

Results for CCCCC(CC)CO (centres undefined) ?
ARFGAP1 inh: 3; HGIII-sPLA2 inh: 1; Rev-erbA mod: 4; ASAP1 GAP inh: -8; bovine MsrA act: 4; MsrA inhibitor: -1

How did CC(=O)c1ccc(NC(=O)/C(=C\c2cccs2)NC(=O)c2ccco2)cc1 do in these assays?
ARFGAP1 inh: -1; HGIII-sPLA2 inh: -1; Rev-erbA mod: -6; ASAP1 GAP inh: -16; bovine MsrA act: -13; MsrA inhibitor: 5.0*; MsrA inh confirm: 4.7*

Results for CCc1cc2ccccc2nc1SCC(=O)Nc1cc(C)on1 ?
ARFGAP1 inh: -2; HGIII-sPLA2 inh: 1; Rev-erbA mod: 16; ASAP1 GAP inh: 10; bovine MsrA act: -2; MsrA inhibitor: 0

How did CCCCCCC(=O)n1ccc2ccc(-c3ccc4ccn(Cc5ccc(OC)cc5)c4c3)cc21 do in these assays?
HGIII-sPLA2 inh: 2; Rev-erbA mod: -2

Results for COc1cc(C=Nn2c(-c3ccc(F)cc3)n[nH]c2=S)ccc1OCc1ccccc1 ?
HGIII-sPLA2 inh: 4; Rev-erbA mod: -19

Results for O=[N+]([O-])c1cnc(Nc2ccc(Cl)cn2)c([N+](=O)[O-])c1 ?
ARFGAP1 inh: 5; HGIII-sPLA2 inh: 2; Rev-erbA mod: -2; ASAP1 GAP inh: -1; bovine MsrA act: 2; MsrA inhibitor: 6.1*; MsrA inh confirm: 8.0*

Results for O=C(O)CC1S/C(=N/N=C/c2ccc(-c3ccc(Cl)c([N+](=O)[O-])c3)o2)NC1=O (centres undefined) ?
ARFGAP1 inh: 5; HGIII-sPLA2 inh: -5; Rev-erbA mod: 4; ASAP1 GAP inh: -1; bovine MsrA act: -5; MsrA inhibitor: 5.4*; MsrA inh confirm: 4

Results for Oc1cccc(/C=N/Nc2ncnc3c2ncn3Cc2ccccc2)c1 ?
ARFGAP1 inh: -1; HGIII-sPLA2 inh: 6; Rev-erbA mod: 3; ASAP1 GAP inh: -3; bovine MsrA act: -10; MsrA inhibitor: 4.8*; MsrA inh confirm: 5.2*

How did COc1ccc(NC(=O)c2cccn(CC=C(C)C)c2=O)cc1 do in these assays?
ARFGAP1 inh: 4; HGIII-sPLA2 inh: -5; Rev-erbA mod: 1; ASAP1 GAP inh: -11; bovine MsrA act: -5; MsrA inhibitor: 4.7*; MsrA inh confirm: 2

What do the screens show for `CCOC(=O)[C@@]12CCCC=C1N(CCc1ccc(Cl)cc1)C(=O)[C@H]2CC(=O)NCc1cccc2ccccc12`?
HGIII-sPLA2 inh: -15; Rev-erbA mod: 2

Results for Cc1nc2c(OCc3ccc(OC(F)F)cc3)cccn2c1N(C)C(=O)CCC1CCCC1 ?
ARFGAP1 inh: -5; HGIII-sPLA2 inh: -13; Rev-erbA mod: -2; ASAP1 GAP inh: 11; bovine MsrA act: 0; MsrA inhibitor: 0

What do the screens show for `COc1ccc(/C=N/NC(=O)c2[nH]c3ccc(Cl)cc3c2-c2ccccc2)c(C(=O)O)c1OC`?
ARFGAP1 inh: -4; HGIII-sPLA2 inh: -18; Rev-erbA mod: -3; ASAP1 GAP inh: 9; bovine MsrA act: -3; MsrA inhibitor: 5.2*; MsrA inh confirm: 6.5*

How did CN(C)CCNc1ccc(CO)c2sc3ccc(O)cc3c(=O)c12 do in these assays?
ARFGAP1 inh: 11; HGIII-sPLA2 inh: -15; Rev-erbA mod: 11; ASAP1 GAP inh: 9; bovine MsrA act: -6; MsrA inhibitor: 0

How did COc1ccc(/C=C/C(=O)Nc2ccc(-n3nncc3-c3ccc(OC)c(OC)c3)cc2)cc1OC do in these assays?
ARFGAP1 inh: 22; HGIII-sPLA2 inh: 2; Rev-erbA mod: 1; ASAP1 GAP inh: 10; bovine MsrA act: -2; MsrA inhibitor: 5.1*; MsrA inh confirm: 4

How did CC(C)C(=O)N1CCN(c2ccc([N+](=O)[O-])c(NC(C)c3ccccc3)c2)CC1 (centres undefined) do in these assays?
ARFGAP1 inh: 4; HGIII-sPLA2 inh: 12; Rev-erbA mod: 4; ASAP1 GAP inh: 0; bovine MsrA act: -3; MsrA inhibitor: 12*; MsrA inh confirm: 7.2*

Results for O=C(C1=COCCO1)N1CCN(c2nc3ccc([N+](=O)[O-])cc3s2)CC1 ?
ARFGAP1 inh: 10; HGIII-sPLA2 inh: 5; Rev-erbA mod: -1; ASAP1 GAP inh: 28*; bovine MsrA act: -3; MsrA inhibitor: 0

Results for CCOc1ccc(NC(=O)CSc2nc(=O)n(Cc3cccnc3)c3c2CCC3)cc1 ?
ARFGAP1 inh: 18; HGIII-sPLA2 inh: -2; Rev-erbA mod: 0; ASAP1 GAP inh: -1; bovine MsrA act: -5; MsrA inhibitor: -1

Results for COc1ccc(/C=C/c2c(-c3ccc(OC)cc3)sc3ccc(N4CCOCC4)cc23)cc1 ?
bovine MsrA act: -4

How did COc1cccc(/C=C2\SC(=O)N(CC(=O)NC3CCS(=O)(=O)C3)C2=O)c1 (centres undefined) do in these assays?
ARFGAP1 inh: 8; HGIII-sPLA2 inh: 2; Rev-erbA mod: 2; ASAP1 GAP inh: -5; bovine MsrA act: -4; MsrA inhibitor: 4.8*; MsrA inh confirm: 3

What do the screens show for `O=C(N/N=C/C=C/c1ccccc1)c1ccncc1`?
ARFGAP1 inh: -1; HGIII-sPLA2 inh: -2; Rev-erbA mod: 1; ASAP1 GAP inh: 1; bovine MsrA act: -1; MsrA inhibitor: 8.0*; MsrA inh confirm: 6.9*

Results for S=c1[nH]nc(C2CCCCC2)n1/N=C/c1ccccc1Br ?
ARFGAP1 inh: 0; HGIII-sPLA2 inh: 11; Rev-erbA mod: -1; ASAP1 GAP inh: -1; bovine MsrA act: -2; MsrA inhibitor: 13*; MsrA inh confirm: 12*

Results for Nc1ccc2ccc(NS(=O)(=O)N3CCCCC3)cc2c1 ?
ARFGAP1 inh: 5; HGIII-sPLA2 inh: -20; Rev-erbA mod: 7; ASAP1 GAP inh: -5; MsrA inhibitor: 0

What do the screens show for `CCOC(=O)c1sc(N)c(C(=O)Nc2ccccc2)c1C`?
ARFGAP1 inh: 6; HGIII-sPLA2 inh: 5; Rev-erbA mod: -1; ASAP1 GAP inh: 18; bovine MsrA act: -4; MsrA inhibitor: 4.8*; MsrA inh confirm: 2

What do the screens show for `C=CCn1c(SCC(=O)Nc2ccccc2-c2ccccc2)nnc1-c1ccccc1`?
HGIII-sPLA2 inh: -3; Rev-erbA mod: -4

Results for O=c1oc2ccccc2cc1-c1cn2cccnc2n1 ?
ARFGAP1 inh: 10; HGIII-sPLA2 inh: 5; Rev-erbA mod: 3; ASAP1 GAP inh: -5; bovine MsrA act: 1; MsrA inhibitor: 5.8*; MsrA inh confirm: 5.0*

Results for C=CCn1c(COc2ccc(C)cc2)nnc1SCc1ccc([N+](=O)[O-])cc1 ?
HGIII-sPLA2 inh: -13; Rev-erbA mod: -5
